We go through one compound from ChEMBL document CHEMBL5108077, “Discovery of N-β-l-Fucosyl Amides as High-Affinity Ligands for the Pseudomonas aeruginosa Lectin LecB” (J Med Chem, 2022).

Assay [1] deals with Pseudomonas aeruginosa. The assay can be described thus: Binding affinity to Pseudomonas aeruginosa PA-IIL assessed as change in entropy by isothermal titration calorimetry.
The subject of assay [2] is Pseudomonas aeruginosa. The assay can be described thus: Binding affinity to Pseudomonas aeruginosa PA-IIL assessed as change in enthalpy by isothermal titration calorimetry. In a few lines:
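Recombinant PAO1 LecB expressed in E. coli BL21(DE3), in TBS/Ca²⁺ pH 7.4. Ligand (500–1500 μM) titrated into 100 μM LecB at 25 °C with stirring: 19–39 injections, 240 s apart. First injection discarded. One-site binding model fit. Means from three independent titrations.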

Take `C[C@@H]1O[C@H](O)[C@@H](O)[C@H](O)[C@@H]1O`: the TdeltaS with Pseudomonas aeruginosa [1] was determined as 0.0717 kcal/mol. Also, in the assay on Pseudomonas aeruginosa [2], the deltaH was -7.46 kcal/mol.
